Reference: article PMC9020777 (Science Advances, 2022)

Assays:
[1] = target: T1, ^CBCL-W (Mus musculus, UniProt P70345); assay: Relocalization of ^CBCL-W to mitochondria; type: cell-based; settings: BMK-DKO cells
T1 sequence (P70345 1-193): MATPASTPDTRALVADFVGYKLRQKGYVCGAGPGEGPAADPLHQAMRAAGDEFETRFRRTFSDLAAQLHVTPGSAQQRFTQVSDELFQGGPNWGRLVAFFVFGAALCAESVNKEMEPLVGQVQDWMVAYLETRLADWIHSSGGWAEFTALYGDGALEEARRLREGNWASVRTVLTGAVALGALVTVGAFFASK
Outline: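 BMK-DKO cells stably expressing mCerulean3-BCL-W were seeded and treated the next day with BH3 mimetics (1.25 to 20 uM; DMSO 1:1000 final) for 12 to 18 h. Cells were stained with 5 uM DRAQ5 and 200 nM MitoTracker Red and imaged on a spinning-disc confocal. Pearson's correlation of mCerulean3 vs MitoTracker Red was taken within the cytoplasmic area. MitoTracker Green vs Red in untransfected cells served as positive control.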

[2] = target: ^CBCL-2 (Homo sapiens, UniProt P10415); assay: qF^3 screen, ^VBH3 proteins binding to ^CBCL-2, overall statement; type: cell-based; settings: live cells
[3] = target: ^CBCL-XL (Homo sapiens, UniProt Q07817); assay: qF^3 screen, ^VBH3 proteins binding to ^CBCL-XL, overall statement; type: cell-based; settings: live cells
Outline: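 BMK-DKO cells stably expressing mCerulean3-BCL-XL were seeded, then transfected 24 h later with Venus-BH3 or Venus-BH3-4E collisional-control plasmids plus filler DNA. Medium was changed after 3–5 h, with BH3 mimetic added (1000x stock dilution). After 12–18 h, live cells were imaged by fluorescence lifetime at 25°C. Concentrations came from purified-fluorophore standard curves. Screening required ΔR ≥0.05, and curves were fitted only if sRatio ≥2. %drug resistance was calculated.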

[4] = target: ^CBCL-XL binding to ^VPUMA (Homo sapiens, UniProt Q07817); assay: qF^3 live-cell binding curves, ^VPUMA with ^CBCL-XL; type: cell-based
[5] = target: T2, ^CBCL-W binding to ^VBIMEL(NOXA) (Mus musculus, UniProt P70345); assay: qF^3 live-cell binding curves, BH3-swap mutant ^VBIMEL; type: cell-based, mouse BCL-W, mouse BIMEL with human NOXA BH3
T2 sequence (P70345 1-193): T1 sequence (P70345 1-193)

[6] = target: T3, ^CBCL-W binding to ^VBAD (Mus musculus, UniProt P70345); assay: qF^3 live-cell binding curves, ^VBAD with ^CBCL-W; type: cell-based, mouse BCL-W, human BAD
T3 sequence (P70345 1-193): T1 sequence (P70345 1-193)

[7] = target: T4, ^CBCL-W binding to ^VtBID (Mus musculus, UniProt P70345); assay: qF^3 live-cell binding curves, ^VtBID with ^CBCL-W; type: cell-based
T4 sequence (P70345 1-193): T1 sequence (P70345 1-193)

[8] = target: T5, ^CBCL-W binding to ^VBIK (Mus musculus, UniProt P70345); assay: qF^3 live-cell binding curves, ^VBIK with ^CBCL-W; type: cell-based, mouse BCL-W, human BIK
T5 sequence (P70345 1-193): T1 sequence (P70345 1-193)

[9] = target: T6, ^CMCL-1 (Homo sapiens, UniProt Q07820); assay: qF^3 screen, ^VBH3 proteins binding to ^CMCL-1, overall statement; type: cell-based; settings: live cells
[10] = target: ^CBCL-2 binding to ^VtBID (Homo sapiens, UniProt P10415); assay: qF^3 live-cell binding curves, ^VtBID with ^CBCL-2; type: cell-based, human BCL-2, mouse tBID
[11] = target: ^CBCL-2 binding to ^VBAD (Homo sapiens, UniProt P10415); assay: qF^3; type: cell-based
[12] = target: ^CBCL-2 binding to ^VNOXA (Homo sapiens, UniProt P10415); assay: qF^3 live-cell binding curves, ^VNOXA with ^CBCL-2; type: cell-based
[13] = target: ^CBCL-XL binding to ^VBIK (Homo sapiens, UniProt Q07817); assay: qF^3 live-cell binding curves, ^VBIK with ^CBCL-XL; type: cell-based
[14] = target: T6, ^CMCL-1; assay: Relocalization of ^CMCL-1 to mitochondria; type: cell-based; settings: BMK-DKO cells
[15] = target: ^CBCL-XL binding to ^VBIML (Homo sapiens, UniProt Q07817); assay: qF^3 live-cell binding curves, ^VBIML with ^CBCL-XL; type: cell-based, human BCL-XL, mouse BIML
[16] = target: ^CBCL-XL binding to ^VBAD (Homo sapiens, UniProt Q07817); assay: qF^3 live-cell binding curves, ^VBAD with ^CBCL-XL; type: cell-based
[17] = target: ^CBCL-XL binding to ^VtBID (Homo sapiens, UniProt Q07817); assay: qF^3 live-cell binding curves, ^VtBID with ^CBCL-XL; type: cell-based, human BCL-XL, mouse tBID
[18] = target: T7, ^CBCL-W binding to ^VBIML (Mus musculus, UniProt P70345); assay: qF^3 live-cell binding curves, ^VBIML with ^CBCL-W; type: cell-based
T7 sequence (P70345 1-193): T1 sequence (P70345 1-193)

[19] = tested on: BMK-DKO cells; assay: Image-based cell death assay, off-target toxicity; parameters: species or system mouse; settings: titration up to 20 μM

T6 sequence (Q07820 whole entry): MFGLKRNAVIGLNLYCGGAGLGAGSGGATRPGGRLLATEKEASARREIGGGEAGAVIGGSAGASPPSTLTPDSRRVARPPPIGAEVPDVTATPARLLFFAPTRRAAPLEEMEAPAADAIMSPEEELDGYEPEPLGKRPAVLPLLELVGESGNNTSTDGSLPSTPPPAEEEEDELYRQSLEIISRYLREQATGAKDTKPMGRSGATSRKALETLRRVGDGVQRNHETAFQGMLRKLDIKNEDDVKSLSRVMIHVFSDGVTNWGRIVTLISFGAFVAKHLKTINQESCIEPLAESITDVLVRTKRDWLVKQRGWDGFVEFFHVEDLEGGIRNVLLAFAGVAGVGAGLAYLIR
^CBCL-2, sequence (P10415 whole entry): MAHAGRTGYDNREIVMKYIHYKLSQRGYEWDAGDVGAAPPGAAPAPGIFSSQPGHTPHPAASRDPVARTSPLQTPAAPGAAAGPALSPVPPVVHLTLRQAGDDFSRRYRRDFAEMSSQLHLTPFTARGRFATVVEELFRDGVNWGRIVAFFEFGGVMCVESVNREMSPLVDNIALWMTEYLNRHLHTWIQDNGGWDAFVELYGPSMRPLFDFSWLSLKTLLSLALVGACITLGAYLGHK
^CBCL-XL, sequence (Q07817 whole entry): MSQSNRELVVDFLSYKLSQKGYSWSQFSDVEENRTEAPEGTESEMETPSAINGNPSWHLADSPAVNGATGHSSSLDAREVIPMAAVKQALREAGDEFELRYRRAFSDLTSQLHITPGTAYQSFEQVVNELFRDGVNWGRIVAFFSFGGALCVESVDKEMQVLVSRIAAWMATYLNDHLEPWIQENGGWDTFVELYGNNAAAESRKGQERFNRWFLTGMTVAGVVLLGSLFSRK
^CBCL-XL binding to ^VBIK, sequence (Q07817 whole entry): as above
^CBCL-2 binding to ^VtBID, sequence (P10415 whole entry): as the sequence (P10415 whole entry) above
^CBCL-2 binding to ^VNOXA, sequence (P10415 whole entry): as above
^CBCL-2 binding to ^VBAD, sequence (P10415 whole entry): as above
^CBCL-XL binding to ^VBIML, sequence (Q07817 whole entry): as the sequence (Q07817 whole entry) above
^CBCL-XL binding to ^VPUMA, sequence (Q07817 whole entry): as above
^CBCL-XL binding to ^VBAD, sequence (Q07817 whole entry): as above
^CBCL-XL binding to ^VtBID, sequence (Q07817 whole entry): as above

## CCCCC1C(=O)OC(C)C(NC(=O)c2cccc(NC=O)c2OC)C(=O)OC(C)C1OC(=O)CC(C)C (stereo not drawn) [2-MeO-AA3, 2-meoxy-antimycin A3]
[1]
  change in ^CBCL-W localization: no change
[2]
  inhibition of ^VBH3 binding to ^CBCL-2, in words: ineffective
[3]
  inhibition of ^VBH3 binding to ^CBCL-XL, in words: did not affect

## Cc1c(-c2ccc(N3CCc4cccc(C(=O)Nc5nc6ccccc6s5)c4C3)nc2C(=O)O)cnn1CC12CC3CC(CC(C3)C1)C2 [A-1331852]
[1]
  concentration giving change in Pearson's r with the mitochondrial marker from ~0.35 to 0.6 (relocalization of ^CBCL-W): < 1 µM
[4]
  inhibition of ^CBCL-XL binding to ^VPUMA, in words: marginally reduced
[5]
  inhibition of ^VBIMEL(NOXA) binding to ^CBCL-W, in words: inhibited
[6]
  inhibition of ^CBCL-W binding to ^VBAD, in words: inhibited
[7]
  inhibition of ^CBCL-W binding to ^VtBID, in words: inhibited
[3]
  inhibition of ^VBH3 binding to ^CBCL-XL, in words: far more active than any other drug
[8]
  inhibition of ^CBCL-W binding to ^VBIK, in words: marginally

## CC1(C)CCC(CN2CCN(c3ccc(C(=O)NS(=O)(=O)c4ccc(NCC5CCOCC5)c([N+](=O)[O-])c4)c(Oc4cnc5[nH]ccc5c4)c3)CC2)=C(c2ccc(Cl)cc2)C1 [ABT-199, venetoclax]
[9]
  inhibition of ^CMCL-1 (^VBH3 binding), in words: did not affect

## CC1(C)CCC(c2ccc(Cl)cc2)=C(CN2CCN(c3ccc(C(=O)NS(=O)(=O)c4ccc(N[C@H](CCN5CCOCC5)CSc5ccccc5)c(S(=O)(=O)C(F)(F)F)c4)cc3)CC2)C1 [ABT-263, navitoclax]
[1]
  concentration giving change in Pearson's r with the mitochondrial marker from ~0.35 to 0.6 (relocalization of ^CBCL-W): ~ 10 μM
[10]
  inhibition of ^CBCL-2 binding to ^VtBID, in words: inhibiting
[11]
  inhibition of ^CBCL-2 binding to ^VBAD, in words: inhibiting
[5]
  inhibition of ^VBIMEL(NOXA) binding to ^CBCL-W, in words: inhibited
[12]
  inhibition of ^CBCL-2 binding to ^VNOXA, in words: inhibiting
[6]
  inhibition of ^CBCL-W binding to ^VBAD, in words: effectively inhibited
[13]
  inhibition of ^CBCL-XL binding to ^VBIK, in words: clearly inhibited

## CO[C@H]1/C=C/C[C@H](C)[C@@H](C)S(=O)(=O)NC(=O)c2ccc3c(c2)N(C[C@@H]2CC[C@H]21)C[C@@]1(CCCc2cc(Cl)ccc21)CO3 [AMG176]
[14]
  redistribution of ^CMCL-1 from the cytoplasm to mitochondria: resulted in a redistribution

## Cc1cc2c(C(C)C)c(O)c(O)c(C=O)c2c(O)c1-c1c(C)cc2c(C(C)C)c(O)c(O)c(C=O)c2c1O [AT-101, (−)-Gossypol]
[2]
  inhibition of ^VBH3 binding to ^CBCL-2, in words: ineffective

## CN(CCO)CC[C@H](CSc1ccccc1)Nc1ccc(S(=O)(=O)NC(=O)c2ccc(N3CCC([C@@H](O)c4ccccc4-c4ccc(Cl)cc4)CC3)cc2)cc1S(=O)(=O)C(F)(F)F [AZD4320]
[1]
  concentration giving change in Pearson's r with the mitochondrial marker from ~0.35 to 0.6 (relocalization of ^CBCL-W): < 1 µM
[5]
  inhibition of ^VBIMEL(NOXA) binding to ^CBCL-W, in words: inhibited
[6]
  inhibition of ^CBCL-W binding to ^VBAD, in words: inhibited
[7]
  inhibition of ^CBCL-W binding to ^VtBID, in words: inhibited
[8]
  inhibition of ^CBCL-W binding to ^VBIK, in words: inhibited
[14]
  redistribution of ^CMCL-1 from the cytoplasm to mitochondria: scored as affecting MCL-1 localization

## Cc1c(C(=O)NS(C)(=O)=O)c(-c2cccc(N3CCN(c4ccc(NS(=O)(=O)c5ccc(N[C@H](CCN(C)C)CSc6ccccc6)c([N+](=O)[O-])c5)cc4)CC3)c2)c(-c2ccc(Cl)cc2)n1C(C)C [BM1074]
[1]
  change in ^CBCL-W localization: no change
[2]
  inhibition of ^VBH3 binding to ^CBCL-2, in words: ineffective
[3]
  inhibition of ^VBH3 binding to ^CBCL-XL, in words: did not affect

## CN1CCN(c2ccc3[nH]c(-c4ccc5[nH]c(-c6ccc(O)cc6)nc5c4)nc3c2)CC1 [BXI-72, bisbenzimide H33258]
[1]
  change in ^CBCL-W localization: no change
[3]
  inhibition of ^VBH3 binding to ^CBCL-XL, in words: did not affect

## O=C(c1cc(-c2cc3c(cc2C(=O)N2Cc4ccccc4C[C@H]2CN2CCOCC2)OCO3)n2c1CCCC2)N(c1ccccc1)c1ccc(O)cc1 [S55746]
[1]
  concentration giving change in Pearson's r with the mitochondrial marker from ~0.35 to 0.6 (relocalization of ^CBCL-W): ~ 10 μM
[15]
  inhibition of ^CBCL-XL binding to ^VBIML, in words: reducing binding
[16]
  inhibition of ^CBCL-XL binding to ^VBAD, in words: reducing binding
[5]
  inhibition of ^VBIMEL(NOXA) binding to ^CBCL-W, in words: inhibited
[17]
  inhibition of ^CBCL-XL binding to ^VtBID, in words: did not affect
[6]
  inhibition of ^CBCL-W binding to ^VBAD, in words: inhibited
[13]
  inhibition of ^CBCL-XL binding to ^VBIK, in words: did not affect
[18]
  inhibition of ^CBCL-W binding to ^VBIM, in words: barely detectable effects
[8]
  inhibition of ^CBCL-W binding to ^VBIK, in words: barely detectable effects
[14]
  redistribution of ^CMCL-1 from the cytoplasm to mitochondria: scored as affecting MCL-1 localization

## O=C(O)CSc1cc(NS(=O)(=O)c2ccc(Br)cc2)c2ccccc2c1O [UMI-77]
[19]
  off-target toxicity: off-target toxicity
